For data set [1], the system named is Plasmodium falciparum. As to the kind of experiment: Antimalarial activity against Plasmodium falciparum W2 assessed as plasmodial LDH activity after 72 hrs. The format is functional, organism-based. The note with it: Plasmodium falciparum, W2, 72 h; read-out: IC50. The method in brief: (§1)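 P. falciparum D6 (chloroquine-sensitive) and W2 (chloroquine-resistant) clones screened in vitro alongside Vero cytotoxicity, up to a highest concentration of 12.5; IC50 determined.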

The nature of data set [2]: Selectivity index, IC50 for african green monkey Vero cells to IC50 for Plasmodium falciparum W2. It counts as functional. The method in brief: (§2)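 Selectivity index is the cytotoxicity IC50 in Vero cells divided by the antimalarial IC50 against the stated P. falciparum clone (D6 or W2).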
Data set [3] in a line: Selectivity index, IC50 for african green monkey Vero cells to IC50 for Plasmodium falciparum D6. It counts as functional. In outline: as §2
For data set [4], the system named is Vero. Description: Cytotoxicity against african green monkey Vero cells at 12.5 uM. The format is cell-based. The note with it: chlorocebus sabaeus. The method in brief: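 Mammalian kidney Vero cells screened in vitro for cytotoxicity, in parallel with the antimalarial screen, up to a highest concentration of 12.5.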
The test system of another data set is SK-OV-3. As to the kind of experiment: Cytotoxicity against human SKOV3 cells up to 25 uM. The format is cell-based. In outline:
(§3)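 Cytotoxicity panel: four cancer lines (SK-MEL, KB, BT-549, SK-OV-3) and two non-cancer lines (Vero, LLC-PK11), tested up to a concentration of 25.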

Data set [5] relates to Plasmodium falciparum. Description: Antimalarial activity against Plasmodium falciparum D6 assessed as plasmodial LDH activity after 72 hrs. The note with it: Plasmodium falciparum, D6, 72 h; read-out: IC50. The format is functional, organism-based. In outline:
as §1

Data set [6] is described as follows: Cytotoxicity against pig LLC-PK11 cells up to 25 uM. It counts as cell-based, Sus scrofa. In outline: as §3
Another data set deals with BT-549. As to the kind of experiment: Cytotoxicity against human BT549 cells up to 25 uM. The format is cell-based. In outline:
as §3

Data set [7] relates to Vero. Description: Cytotoxicity against african green monkey Vero cells up to 25 uM. The conditions noted are these: chlorocebus sabaeus. It counts as cell-based. The method in brief: as §3
Another data set concerns SK-MEL. Description: Cytotoxicity against human SK-MEL cells up to 25 uM. The format is cell-based. The method in brief:
as §3

The subject of a further data set is KB. As to the kind of experiment: Cytotoxicity against human KB cells up to 25 uM. The format is cell-based. The method in brief: as §3

What is called IC50 is the midpoint of a concentration-inhibition curve.

`Cc1ccc(C2OOC(c3ccc(CNc4cccnc4)cc3)OO2)cc1` (stereo unspecified): the IC50 is 0.57 µM in the data set with Plasmodium falciparum [1] and 0.38 µM in the data set on Plasmodium falciparum [5]. The “Ratio IC50” value was more than 22.7 in data set [2] and more than 34 in [3]. For the same molecule, the Activity entry (with Vero [4]; in the data set with SK-OV-3; in data set [6]; with BT-549; with Vero [7]; in the data set with SK-MEL) was “Non-toxic” each time. Moreover, the Activity entry in the data set on KB was “Non-toxic”.

The values are drawn from ChEMBL document CHEMBL1795212, “Synthesis and in vitro antimalarial activity of tetraoxane-amine/amide conjugates” (Eur J Med Chem, 2011).
